Data as given in ChEMBL document CHEMBL5096226, “Structure-Activity Relationship Study of Momordica Saponin II Derivatives as Vaccine Adjuvants” (J Med Chem, 2022).
Calls of active or inactive are those of the source.

How the values were obtained:
Format in all cases: functional, organism-based
Mus musculus [1] = assay: Immuno-adjuvant activity in BALB/c mouse Splenocyte assessed as increase in CD4+ T cells at 20 ug, sc administered on day 0, 14 and 28 and measured at week 6 post immunization by flow cytometry analysis; details: dose 20.0 µg, time 6.0 weeks
In short: (§1)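 Female BALB/c mice (8–10 wk, six per group) given OVA 20 μg s.c. with adjuvant on days 0, 14, 28; spleens taken at week 6. Splenocytes stained with viability dye, Fc-blocked, surface-stained 30 min. For intracellular cytokines, cells stimulated 5 h with leukocyte activation cocktail plus GolgiPlug, then fixed/permeabilized. IL-21 detected with IL-21R Fc chimera. All steps at 4 °C. Read as MFI, mean ± SEM.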

Mus musculus [2] = assay: Immuno-adjuvant activity in BALB/c mouse assessed as increase in anti-OVA IgG2a antibody in serum at 20 ug, sc administered on day 0, 14 and 28 and measured at 2 weeks in presence of chicken egg ovalbumin by ELISA; details: dose 20.0 µg
In short: (§2)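 Female BALB/c mice (8–10 wk, six per group) immunized s.c. with OVA 20 μg ± adjuvant on days 0, 14, 28. Tail-vein serum taken before each dose and 2 wk after the last. ELISA on OVA-coated (0.1 μg/mL) plates in borate saline pH 8.2. Twofold serum dilutions in duplicate, overnight at 4 °C. HRP anti-mouse IgG/subclass applied 4 h, OPD substrate, read at 490 nm. Concentrations from reference-serum standard curves (4-parameter fit).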

Mus musculus [3] = assay: Immuno-adjuvant activity in BALB/c mouse assessed as increase in dark zone B cells at 20 ug, sc administered on day 0, 14 and 28 and measured at week 6 post immunization by flow cytometry analysis; details: dose 20.0 µg, time 6.0 weeks
In short: (§3)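 Female BALB/c mice (8–10 wk, six per group), OVA 20 μg s.c. plus adjuvant on days 0, 14, 28; spleens collected week 6. Single-cell splenocyte suspensions stained and analysed by flow cytometry. TFH gated PD-1+Bcl6+Foxp3−CD4+CD3+, TFR PD-1+Bcl6+Foxp3+CD4+CD3+, dark zone GC B cells CXCR4hiCD86loFas+GL-7+CD19+. Steps at 4 °C. Mean ± SEM; unpaired t tests.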

Mus musculus [4] = assay: Immuno-adjuvant activity in BALB/c mouse assessed as increase in IL-21 expressing CD4+ effector T cells in spleen at 20 ug, sc administered on day 0, 14 and 28 and measured at week 6 post immunization by flow cytometry analysis; details: T-cell, dose 20.0 µg, time 6.0 weeks; in short: as §1
Mus musculus [5] = assay: Immuno-adjuvant activity in BALB/c mouse assessed as increase in ratio of TFH to TFR cells at 20 ug, sc administered on day 0, 14 and 28 and measured at week 6 post immunization by flow cytometry analysis; details: dose 20.0 µg, time 6.0 weeks; in short: as §3
Mus musculus [6] = assay: Immuno-adjuvant activity in BALB/c mouse assessed as increase in anti-OVA Ig2a antibody in serum at 20 ug, sc administered on day 0, 14 and 28 and measured at 4 and 6 weeks in presence of chicken egg ovalbumin by ELISA; details: dose 20.0 µg, time 4-6 weeks; in short: as §2
Mus musculus [7] = assay: Immuno-adjuvant activity in BALB/c mouse assessed as increase in IL-4 expressing CD4+ effector T cells in spleen at 20 ug, sc administered on day 0, 14 and 28 and measured at week 6 post immunization by flow cytometry analysis; details: T-cell, dose 20.0 µg, time 6.0 weeks; in short: as §1
Mus musculus [8] = assay: Immuno-adjuvant activity in BALB/c mouse assessed as increase in follicular helper T cells in spleen at 20 ug, sc administered on day 0, 14 and 28 and measured at week 6 post immunization by flow cytometry analysis; details: T-cell, dose 20.0 µg, time 6.0 weeks; in short: as §3
Mus musculus [9] = assay: Immuno-adjuvant activity in BALB/c mouse assessed as reduction in TFR cells in spleen at 20 ug, sc administered on day 0, 14 and 28 and measured at week 6 post immunization by flow cytometry analysis; details: dose 20.0 µg, time 6.0 weeks; in short: as §3
Mus musculus [10] = assay: Immuno-adjuvant activity in BALB/c mouse assessed as increase in anti-OVA IgG antibody in serum at 20 ug, sc administered on day 0, 14 and 28 and measured at 2, 4 and 6 weeks in presence of chicken egg ovalbumin by ELISA; details: dose 20.0 µg, time 2-6 weeks; in short: as §2
Mus musculus [11] = assay: Immuno-adjuvant activity in BALB/c mouse Splenocyte assessed as increase in CD8+ T cells at 20 ug, sc administered on day 0, 14 and 28 and measured at week 6 post immunization by flow cytometry analysis; details: dose 20.0 µg, time 6.0 weeks; in short: as §1
Mus musculus [12] = assay: Immuno-adjuvant activity in BALB/c mouse assessed as increase in CD19+ B cells in spleen at 20 ug, sc administered on day 0, 14 and 28 and measured at week 6 post immunization by flow cytometry analysis; details: dose 20.0 µg, time 6.0 weeks; in short: as §3
Mus musculus [13] = assay: Immuno-adjuvant activity in BALB/c mouse assessed as increase in IL-4 expressing CD4+ effector T cells in spleen at 100 ug, sc administered on day 0, 14 and 28 and measured at week 6 post immunization by flow cytometry analysis; details: T-cell, dose 100.0 µg, time 6.0 weeks; in short: as §1
Mus musculus [14] = assay: Immuno-adjuvant activity in BALB/c mouse assessed as increase in ratio of TFH to TFR cells at 100 ug, sc administered on day 0, 14 and 28 and measured at week 6 post immunization by flow cytometry analysis; details: dose 100.0 µg, time 6.0 weeks; in short: as §3
Mus musculus [15] = assay: Immuno-adjuvant activity in BALB/c mouse assessed as increase in dark zone B cells at 100 ug, sc administered on day 0, 14 and 28 and measured at week 6 post immunization by flow cytometry analysis; details: dose 100.0 µg, time 6.0 weeks; in short: as §3
Mus musculus [16] = assay: Immuno-adjuvant activity in BALB/c mouse assessed as increase in anti-OVA IgG1 antibody in serum at 100 ug, sc administered on day 0, 14 and 28 and measured at 4 weeks in presence of chicken egg ovalbumin by ELISA; details: dose 100.0 µg; in short: as §2
Mus musculus [17] = assay: Immuno-adjuvant activity in BALB/c mouse assessed as increase in CD19+ B cells in spleen at 100 ug, sc administered on day 0, 14 and 28 and measured at week 6 post immunization by flow cytometry analysis; details: dose 100.0 µg, time 6.0 weeks; in short: as §3
Mus musculus [18] = assay: Immuno-adjuvant activity in BALB/c mouse assessed as increase in anti-OVA Ig2a antibody in serum at 100 ug, sc administered on day 0, 14 and 28 and measured at 4 and 6 weeks in presence of chicken egg ovalbumin by ELISA; details: dose 100.0 µg, time 4-6 weeks; in short: as §2
Mus musculus [19] = assay: Immuno-adjuvant activity in BALB/c mouse assessed as increase in IL-21 expressing CD4+ effector T cells in spleen at 100 ug, sc administered on day 0, 14 and 28 and measured at week 6 post immunization by flow cytometry analysis; details: T-cell, dose 100.0 µg, time 6.0 weeks; in short: as §1
Mus musculus [20] = assay: Immuno-adjuvant activity in BALB/c mouse assessed as increase in anti-OVA IgG antibody in serum at 50 ug, sc administered on day 0, 14 and 28 and measured at 2, 4 and 6 weeks in presence of chicken egg ovalbumin by ELISA; details: dose 50.0 µg, time 2-6 weeks; in short: as §2
Splenocyte [21] = assay: Immuno-adjuvant activity in BALB/c mouse Splenocyte assessed as increase in CD8+ T cells at 100 ug, sc administered on day 0, 14 and 28 and measured at week 6 post immunization by flow cytometry analysis; details: dose 100.0 µg, time 6.0 weeks; in short: as §1
Mus musculus [22] = assay: Immuno-adjuvant activity in BALB/c mouse assessed as increase in follicular helper T cells in spleen at 100 ug, sc administered on day 0, 14 and 28 and measured at week 6 post immunization by flow cytometry analysis; details: T-cell, dose 100.0 µg, time 6.0 weeks; in short: as §3
Splenocyte [23] = assay: Immuno-adjuvant activity in BALB/c mouse Splenocyte assessed as increase in CD4+ T cells at 100 ug, sc administered on day 0, 14 and 28 and measured at week 6 post immunization by flow cytometry analysis; details: dose 100.0 µg, time 6.0 weeks; in short: as §1
Mus musculus [24] = assay: Immuno-adjuvant activity in BALB/c mouse Splenocyte assessed as increase in CD4+ surface expression of PD-1 at 50 ug, sc administered on day 0, 14 and 28 and measured at week 6 post immunization by flow cytometry analysis; details: dose 50.0 µg, time 6.0 weeks; in short: as §1
Mus musculus [25] = assay: Immuno-adjuvant activity in BALB/c mouse assessed as reduction in TFR cells in spleen at 100 ug, sc administered on day 0, 14 and 28 and measured at week 6 post immunization by flow cytometry analysis; details: dose 100.0 µg, time 6.0 weeks; in short: as §3

Measured: Activity

CC[C@H](C)[C@H](C[C@H](O)CC(=O)O[C@@H]1[C@H](O)[C@@H](O[C@@H]2O[C@@H](C)[C@H](O[C@@H]3OC[C@@H](O)[C@H](O[C@@H]4OC[C@](O)(CO)[C@H]4O)[C@H]3O)[C@@H](O)[C@H]2O)[C@H](OC(=O)[C@]23CCC(C)(C)C[C@H]2C2=CC[C@@H]4[C@@]5(C)CC[C@H](O[C@@H]6O[C@H](C(=O)O)[C@@H](O)[C@H](O[C@@H]7OC[C@@H](O)[C@H](O)[C@H]7O)[C@H]6O[C@@H]6O[C@H](CO)[C@H](O)[C@H](O)[C@H]6O)[C@@](C)(C=O)[C@@H]5CC[C@@]4(C)[C@]2(C)C[C@H]3O)O[C@@H]1C)OC(=O)C[C@@H](O)C[C@H](O[C@@H]1O[C@@H](CO)[C@H](O)[C@H]1O)[C@@H](C)CC
active: Mus musculus [1] | Mus musculus [2] | Mus musculus [3] | Mus musculus [4] | Mus musculus [5] | Mus musculus [6] | Mus musculus [7] | Mus musculus [8] | Mus musculus [9] | Mus musculus [10] | Mus musculus [11] | Mus musculus [12]

C[C@@H]1O[C@@H](O[C@H]2[C@H](O)[C@@H](C(=O)NCCCCCCCCCCC(=O)OCc3ccccc3)O[C@@H](O[C@H]3CC[C@]4(C)[C@H]5CC=C6[C@@H]7CC(C)(C)CC[C@]7(C(=O)O[C@@H]7O[C@H](C)[C@H](O)[C@H](O)[C@H]7O[C@@H]7O[C@@H](C)[C@H](O[C@@H]8OC[C@@H](O)[C@H](O)[C@H]8O)[C@@H](O[C@@H]8O[C@H](CO)[C@@H](O)[C@H](O[C@@H]9OC[C@@H](O)[C@H](O)[C@H]9O)[C@H]8O)[C@H]7O)[C@H](O)C[C@@]6(C)[C@]5(C)CC[C@H]4[C@]3(C)C=O)[C@@H]2O[C@@H]2O[C@H](CO)[C@H](O)[C@H](O)[C@H]2O)[C@H](O)[C@H](O)[C@H]1O
active: Mus musculus [13] | Mus musculus [14] | Mus musculus [15] | Mus musculus [16] | Mus musculus [17] | Mus musculus [18] | Mus musculus [19] | Mus musculus [20] | Splenocyte [21] | Mus musculus [22] | Splenocyte [23] | Mus musculus [24] | Mus musculus [25]
